Reference: ChEMBL document CHEMBL4622841, “Structural modifications of indolinones bearing a pyrrole moiety and discovery of a multi-kinase inhibitor with potent antitumor activity” (Bioorg Med Chem, 2020)

How the values were obtained:
[1] = biological target: Platelet-derived growth factor receptor beta (Homo sapiens, UniProt P09619); assay: Inhibition of N-terminal GST-fused human PDGFRbeta cytoplasmic domain (557 to 1106 (end) residues) expressed in baculovirus expression system using FAM-labeled peptide and ATP as substrate preincubated for 10 mins followed by substrate addition measured after 1 hr by mobility shift assay
Chain of Platelet-derived growth factor receptor beta (P09619 whole entry, the tested form may be a part): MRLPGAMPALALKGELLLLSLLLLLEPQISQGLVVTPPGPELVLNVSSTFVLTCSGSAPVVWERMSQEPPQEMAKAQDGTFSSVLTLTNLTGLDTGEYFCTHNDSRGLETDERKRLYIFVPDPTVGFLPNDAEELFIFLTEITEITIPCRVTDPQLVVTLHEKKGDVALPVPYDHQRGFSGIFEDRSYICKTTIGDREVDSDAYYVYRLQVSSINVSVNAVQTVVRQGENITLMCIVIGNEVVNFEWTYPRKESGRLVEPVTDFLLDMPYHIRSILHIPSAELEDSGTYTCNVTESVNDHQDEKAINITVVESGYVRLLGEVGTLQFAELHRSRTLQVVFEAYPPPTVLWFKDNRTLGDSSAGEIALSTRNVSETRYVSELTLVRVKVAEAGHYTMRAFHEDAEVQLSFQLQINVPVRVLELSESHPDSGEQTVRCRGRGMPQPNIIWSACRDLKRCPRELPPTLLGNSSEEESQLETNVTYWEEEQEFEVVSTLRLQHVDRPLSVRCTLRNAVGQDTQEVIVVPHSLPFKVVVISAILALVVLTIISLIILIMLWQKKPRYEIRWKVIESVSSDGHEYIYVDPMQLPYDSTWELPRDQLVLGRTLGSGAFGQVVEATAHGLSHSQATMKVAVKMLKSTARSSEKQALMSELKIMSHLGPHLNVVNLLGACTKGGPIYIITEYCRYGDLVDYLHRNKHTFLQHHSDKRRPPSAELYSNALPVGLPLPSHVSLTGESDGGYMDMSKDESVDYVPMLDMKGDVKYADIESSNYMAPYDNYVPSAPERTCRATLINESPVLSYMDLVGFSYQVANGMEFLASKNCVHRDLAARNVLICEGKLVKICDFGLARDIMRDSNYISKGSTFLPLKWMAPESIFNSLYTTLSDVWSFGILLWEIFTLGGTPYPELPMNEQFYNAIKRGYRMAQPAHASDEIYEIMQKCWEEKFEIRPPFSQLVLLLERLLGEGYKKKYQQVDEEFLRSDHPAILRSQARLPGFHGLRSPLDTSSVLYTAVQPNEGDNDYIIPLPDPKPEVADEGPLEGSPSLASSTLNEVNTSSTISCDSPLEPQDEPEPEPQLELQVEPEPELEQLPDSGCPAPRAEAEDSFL

[2] = Toxicity in nu/nu mouse xenografted with human HT-29 cells assessed as effect on body weight at 100 mg/kg, po qd for 18 days; type: organism-based; details: in vivo, 432 h
In short: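 Female nu/nu mice, 4–6 weeks old, implanted subcutaneously in the right flank with HT-29 cells (2×10⁶/mL). Once tumours reached 200 mm³, mice randomised to groups (n = 6) and dosed orally once daily at 100 mg/kg for 18 days. Body weight monitored during treatment. Results given as mean ± SD.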

[3] = Half life in human liver microsomes; type: ADME, Microsome
[4] = tested on: HT-29; assay: Antitumor activity against human HT-29 cells xenografted in nu/nu mouse assessed as tumour growth inhibition at 100 mg/kg, po qd for 18 days and measured twice per week by vernier caliper method; type: functional; details: HT-29, po, 432 h, read-out: TGI
[5] = Inhibition of GST-tagged human recombinant VEGFR3 cytoplasmic domain (800 to 1297 residues) Q890H/V1128L/H1146R mutant expressed in baculovirus expression system using FAM-labeled peptide and ATP as substrate preincubated for 10 mins followed by substrate addition measured after 1 hr by mobility shift assay
[6] = Intrinsic clearance in human liver microsomes; type: ADME, Microsome; details: read-out: CLH
[7] = biological target: Cyclin-dependent kinase 2 (Homo sapiens, UniProt P24941); assay: Inhibition of CDK2 (unknown origin) using FAM-labeled peptide and ATP as substrate preincubated for 10 mins followed by substrate addition measured after 1 hr by mobility shift assay
[8] = biological target: Tyrosine-protein kinase Lyn (Homo sapiens, UniProt P07948); assay: Inhibition of LYN (unknown origin) using FAM-labeled peptide and ATP as substrate preincubated for 10 mins followed by substrate addition measured after 1 hr by mobility shift assay
Chain of Tyrosine-protein kinase Lyn (P07948 whole entry): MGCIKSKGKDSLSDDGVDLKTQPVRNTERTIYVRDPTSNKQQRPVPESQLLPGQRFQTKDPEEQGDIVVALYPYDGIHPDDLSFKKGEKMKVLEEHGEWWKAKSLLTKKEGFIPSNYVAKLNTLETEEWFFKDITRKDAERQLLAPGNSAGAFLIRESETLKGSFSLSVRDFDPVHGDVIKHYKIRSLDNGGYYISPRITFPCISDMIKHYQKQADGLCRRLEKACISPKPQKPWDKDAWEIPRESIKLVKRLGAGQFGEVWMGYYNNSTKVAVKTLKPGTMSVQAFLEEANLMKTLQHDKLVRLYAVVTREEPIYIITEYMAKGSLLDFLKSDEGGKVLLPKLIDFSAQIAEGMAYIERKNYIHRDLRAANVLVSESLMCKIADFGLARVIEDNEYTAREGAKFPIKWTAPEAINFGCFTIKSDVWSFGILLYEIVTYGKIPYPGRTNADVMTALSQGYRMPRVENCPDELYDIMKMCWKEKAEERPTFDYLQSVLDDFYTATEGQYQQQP

[9] = Inhibition of N-terminal GST-tagged human recombinant PDGFRalpha D842I mutant expressed in baculovirus-infected Sf9 cells using FAM-labeled peptide and ATP as substrate preincubated for 10 mins followed by substrate addition measured after 1 hr by mobility shift assay
[10] = biological target: Vascular endothelial growth factor receptor 2 (Homo sapiens, UniProt P35968); assay: Inhibition of N-terminal GST fused human VEGFR2 cytoplasmic domain (790 to 1356 (end) residues) expressed in baculovirus expression system using FAM-labeled peptide and ATP as substrate preincubated for 10 mins followed by substrate addition measured after 1 hr by mobility shift assay
Chain of Vascular endothelial growth factor receptor 2 (P35968 whole entry, the tested form may be a part): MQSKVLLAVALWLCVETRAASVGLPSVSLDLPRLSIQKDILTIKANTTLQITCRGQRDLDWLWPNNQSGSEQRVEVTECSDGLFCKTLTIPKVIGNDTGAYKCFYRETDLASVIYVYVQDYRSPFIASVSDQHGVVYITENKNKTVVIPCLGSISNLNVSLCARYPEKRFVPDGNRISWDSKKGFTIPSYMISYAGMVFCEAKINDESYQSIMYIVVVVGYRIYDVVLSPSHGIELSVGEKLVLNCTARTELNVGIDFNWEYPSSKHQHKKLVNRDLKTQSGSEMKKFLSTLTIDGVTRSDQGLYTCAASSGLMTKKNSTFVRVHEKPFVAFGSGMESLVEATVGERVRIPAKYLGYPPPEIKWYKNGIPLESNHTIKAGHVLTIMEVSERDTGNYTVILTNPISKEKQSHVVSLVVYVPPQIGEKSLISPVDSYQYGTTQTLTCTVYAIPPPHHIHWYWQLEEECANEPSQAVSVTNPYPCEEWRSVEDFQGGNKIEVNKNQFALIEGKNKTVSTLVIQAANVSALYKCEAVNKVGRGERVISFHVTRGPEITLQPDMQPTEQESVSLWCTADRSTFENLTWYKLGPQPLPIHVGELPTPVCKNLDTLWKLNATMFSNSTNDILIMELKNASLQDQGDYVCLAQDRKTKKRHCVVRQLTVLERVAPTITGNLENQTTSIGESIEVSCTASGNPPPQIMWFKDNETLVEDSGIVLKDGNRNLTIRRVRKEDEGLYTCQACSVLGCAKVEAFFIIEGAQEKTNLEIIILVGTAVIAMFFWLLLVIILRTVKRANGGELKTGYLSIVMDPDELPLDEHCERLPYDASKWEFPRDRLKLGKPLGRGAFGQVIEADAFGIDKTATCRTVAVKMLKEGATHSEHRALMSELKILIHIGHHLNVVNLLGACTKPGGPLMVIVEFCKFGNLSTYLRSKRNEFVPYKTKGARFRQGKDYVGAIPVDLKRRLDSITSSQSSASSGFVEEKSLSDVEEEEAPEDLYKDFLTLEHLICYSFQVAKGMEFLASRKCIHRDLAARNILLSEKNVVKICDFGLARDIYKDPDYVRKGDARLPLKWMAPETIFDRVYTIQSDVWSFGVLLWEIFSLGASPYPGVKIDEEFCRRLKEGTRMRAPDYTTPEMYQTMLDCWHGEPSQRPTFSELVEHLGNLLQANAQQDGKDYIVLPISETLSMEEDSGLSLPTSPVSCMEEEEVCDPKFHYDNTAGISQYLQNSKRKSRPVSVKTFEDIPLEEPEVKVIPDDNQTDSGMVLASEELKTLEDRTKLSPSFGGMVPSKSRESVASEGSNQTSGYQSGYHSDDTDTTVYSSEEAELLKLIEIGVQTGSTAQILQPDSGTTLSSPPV

COC(=O)c1ccc2c(c1)NC(=O)/C2=C(\Nc1ccc(-n2c(C)ccc2CN2CCN(C)CC2)nc1)c1ccccc1
IC50 [1]: 123 nM

COC(=O)c1ccc2c(c1)NC(=O)/C2=C(\Nc1ccc(-n2cccc2CN2CCN(C)CC2)c(C)c1)c1ccccc1
IC50 [1]: 206 nM

COC(=O)c1ccc2c(c1)NC(=O)/C2=C(\Nc1ccc(-n2cccc2CN(C)C)c(C)c1)c1ccccc1
IC50 [1]: 31 nM

COC(=O)c1ccc2c(c1)NC(=O)/C2=C(\Nc1ccc(-n2c(C)ccc2CN2CCOCC2)cc1)c1ccccc1
IC50 [1]: 37 nM

COC(=O)c1ccc2c(c1)NC(=O)/C2=C(\Nc1ccc(N(C)C(=O)CN2CCN(C)CC2)cc1)c1ccccc1 [NINTEDANIB]
Activity [2]: Non-Toxic | half-life [3]: 27.4 min | inhibition in vivo at 100 mg/kg [4]: 44.3% | IC50 [5]: 3 nM | CLint scaled [6]: 63.5 mL/min/kg | IC50 [7]: > 1000 nM | IC50 [8]: 55 nM | IC50 [9]: 1.9 nM

COC(=O)c1ccc2c(c1)NC(=O)/C2=C(\Nc1cnc(-n2cccc2CN(C)C)c(C)c1)c1ccccc1
IC50 [1]: 71 nM | IC50 [10]: > 1000 nM

CCN(CC)Cc1ccc(C)n1-c1ccc(N/C(=C2\C(=O)Nc3cc(C(=O)OC)ccc32)c2ccccc2)cc1
IC50 [1]: 23.8 nM

COC(=O)c1ccc2c(c1)NC(=O)/C2=C(\Nc1ccc(-n2c(C)ccc2CN(C)C)nc1)c1ccccc1
IC50 [1]: 32 nM

COC(=O)c1ccc2c(c1)NC(=O)/C2=C(\Nc1ccc(-n2cccc2CN(C)C)cc1)c1ccccc1
IC50 [1]: 11 nM

COC(=O)c1ccc2c(c1)NC(=O)/C2=C(\Nc1cnc(-n2cccc2CN2CCN(C)CC2)c(C)c1)c1ccccc1
IC50 [1]: > 300 nM | IC50 [10]: > 1000 nM

COC(=O)c1ccc2c(c1)NC(=O)/C2=C(\Nc1ccc(-n2c(C)ccc2CN(C)C)cc1)c1ccccc1
IC50 [1]: 45.3 nM

COC(=O)c1ccc2c(c1)NC(=O)/C2=C(\Nc1ccc(-n2cccc2CN2CCN(C)CC2)cc1)c1ccccc1
IC50 [1]: 55 nM

COC(=O)c1ccc2c(c1)NC(=O)/C2=C(\Nc1ccc(-n2cccc2CN2CCN(C)CC2)nc1)c1ccccc1
IC50 [1]: 114 nM

COC(=O)c1ccc2c(c1)NC(=O)/C2=C(\Nc1ccc(-n2cccc2CN(C)C)nc1)c1ccccc1
IC50 [1]: 26 nM
